This passage reports EC50 and Activity results from ChEMBL document CHEMBL3632609, “Hederagenin as a triterpene template for the development of new antitumor compounds” (Eur J Med Chem, 2015).

The structures appear in SMILES notation. The source made the active and inactive calls. The rule behind the calls is not given here.

Broadly, the EC50 is the concentration that produces a half-maximal response.

Holding throughout (format): functional, cell-based
The test system of assay [1] is A2780. Nature of the assay: Cytotoxicity against human A2780 cells assessed as cell survival after 96 hrs by sulforhodamine B assay. The note with it: A2780, 96 h. The method, boiled down: (§1)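 Cells in exponential growth were seeded at densities that avoided confluence and, after 24 h, exposed to serial compound dilutions (0-30 μM, DMSO ≤0.5% final) for 96 h. Cells were then fixed with 10% TCA at 4 °C, washed with water, and stained with 0.4% SRB for about 20 min. Excess dye was removed with 1% acetic acid, bound dye was taken up in 10 mM Tris base, and absorbance was read at 570 nm.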
(The SRB assay estimates cell density from bound dye.)

A further assay relates to MCF7. In words: Cytotoxicity against human MCF7 cells assessed as cell survival after 96 hrs by sulforhodamine B assay. The note with it: MCF7, 96 h. The method, boiled down:
as §1

A further assay has as its system A549. Nature of the assay: Cytotoxicity against human A549 cells assessed as cell survival after 96 hrs by sulforhodamine B assay. Conditions: A549, 96 h. The essentials: as §1
Assay [2] in a line: Cytotoxicity against human 518A2 cells assessed as cell survival after 96 hrs by sulforhodamine B assay. Conditions: 518A2, 96 h. The essentials: as §1
The subject of a further assay is 8505C. Nature of the assay: Cytotoxicity against human 8505C cells assessed as cell survival after 96 hrs by sulforhodamine B assay. The essentials: as §1
The subject of assay [3] is A2780. In words: Induction of apoptosis in human A2780 cells at EC90 after 48 hrs by acridine orange/propidium iodide staining-based fluorescence microscopic analysis. The essentials: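 The supernatant cells were pelleted, washed in PBS, resuspended in PBS, mixed with acridine orange/propidium iodide, and examined under a fluorescence microscope, with green-fluorescent cells scored as undergoing controlled death and orange cells as necrotic.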

For another assay, the system named is HT-29. Nature of the assay: Cytotoxicity against human HT-29 cells assessed as cell survival after 96 hrs by sulforhodamine B assay. Conditions: HT-29, 96 h. The essentials:
as §1

For the compound `CC1(C)CC[C@]2(C(=O)NCCN3CCCC3)CC[C@]3(C)C(=CC[C@@H]4[C@@]5(C)CC[C@H](O)[C@@](C)(CO)[C@@H]5CC[C@]43C)[C@@H]2C1`, the EC50 stood at 1.1 µM in the assay with A2780 [1]; 3.7 µM in the assay on MCF7; 1.9 µM in the assay on A549; 2 µM in assay [2]; 1.8 µM in the assay with 8505C; 1.2 µM with HT-29. The result in the assay with A2780 [3] was Active.
Regarding `CC1(C)CC[C@]2(C(=O)NCc3ccccc3)CC[C@]3(C)C(=CC[C@@H]4[C@@]5(C)CC[C@H](O)[C@@](C)(CO)[C@@H]5CC[C@]43C)[C@@H]2C1`, the EC50 in the assay on A2780 [1] is 11.4 µM; in the assay on MCF7, 14.6 µM; in the assay on A549 it was 15.7 µM; in assay [2], 13.7 µM; in the assay with 8505C, 13.5 µM; in the assay with HT-29, 15.1 µM.
As to `CC1(C)CC[C@]2(C(=O)NCCN3CCCCC3)CC[C@]3(C)C(=CC[C@@H]4[C@@]5(C)CC[C@H](O)[C@@](C)(CO)[C@@H]5CC[C@]43C)[C@@H]2C1`, the EC50 is 1.8 µM in the assay on A2780 [1]; 6.5 µM with MCF7; 2.7 µM with A549; 3.7 µM in assay [2]; 3.6 µM in the assay with 8505C; 1.3 µM in the assay on HT-29.
`COc1cc(COC(=O)[C@]23CCC(C)(C)C[C@H]2C2=CC[C@@H]4[C@@]5(C)CC[C@H](O)[C@@](C)(CO)[C@@H]5CC[C@@]4(C)[C@]2(C)CC3)cc(OC)c1`: the concentration for a half-maximal effect (EC50) in the assay with A2780 [1] stood at 13.5 µM; in the assay on MCF7 it was 13.4 µM; in the assay with A549, 14 µM; in assay [2] it was 12.7 µM; in the assay on 8505C it was 12.8 µM; with HT-29, 14 µM.
As to `C#CCOC(=O)[C@]12CCC(C)(C)C[C@H]1C1=CC[C@@H]3[C@@]4(C)CC[C@H](O)[C@@](C)(CO)[C@@H]4CC[C@@]3(C)[C@]1(C)CC2`, the half-maximal effective concentration (EC50) is 17 µM in the assay on A2780 [1]; 15.4 µM with MCF7; 15.9 µM in the assay with A549; 12.4 µM in assay [2]; 13.2 µM in the assay with 8505C; 17.7 µM in the assay on HT-29.
Consider `CC1(C)CC[C@]2(C(=O)OCc3cccc([N+](=O)[O-])c3)CC[C@]3(C)C(=CC[C@@H]4[C@@]5(C)CC[C@H](O)[C@@](C)(CO)[C@@H]5CC[C@]43C)[C@@H]2C1`, for which the EC50 in the assay with A2780 [1] came to 11.9 µM; with MCF7, 8.3 µM; in the assay with A549, 8.1 µM; in assay [2], 8.1 µM; with 8505C it was 6.6 µM; in the assay with HT-29, 12 µM.
For `CC1(C)CC[C@]2(C(=O)OCc3ccc(Br)cc3)CC[C@]3(C)C(=CC[C@@H]4[C@@]5(C)CC[C@H](O)[C@@](C)(CO)[C@@H]5CC[C@]43C)[C@@H]2C1`, the EC50 in the assay on A2780 [1] stood at 13.2 µM; in the assay with MCF7, 13.5 µM; in the assay on A549, 13.5 µM; in assay [2] it was 11.6 µM; in the assay with 8505C, 8.6 µM; with HT-29, 13.7 µM.
